According to ChEMBL document CHEMBL1128546 (J Med Chem, 1995):

Key:
Oryctolagus cuniculus [1] = species: Oryctolagus cuniculus; experiment: Maximum vein contraction obtained relative to 5-hydroxytryptamine; format: functional
Oryctolagus cuniculus [2] = species: Oryctolagus cuniculus; experiment: The compound was tested for functional activity by measuring the contraction of saphenous vein from New Zealand white rabbit
[3] = biological target: 5-hydroxytryptamine receptor 1D (Homo sapiens, UniProt P28221); experiment: Binding affinity to recombinant human 5-hydroxytryptamine 1D receptor alpha
In short: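 Binding to the cloned human receptor subtype. Values are Ki, given as the mean of one or two independent experiments, each run in duplicate.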

5-hydroxytryptamine receptor 1D, sequence (P28221 whole entry): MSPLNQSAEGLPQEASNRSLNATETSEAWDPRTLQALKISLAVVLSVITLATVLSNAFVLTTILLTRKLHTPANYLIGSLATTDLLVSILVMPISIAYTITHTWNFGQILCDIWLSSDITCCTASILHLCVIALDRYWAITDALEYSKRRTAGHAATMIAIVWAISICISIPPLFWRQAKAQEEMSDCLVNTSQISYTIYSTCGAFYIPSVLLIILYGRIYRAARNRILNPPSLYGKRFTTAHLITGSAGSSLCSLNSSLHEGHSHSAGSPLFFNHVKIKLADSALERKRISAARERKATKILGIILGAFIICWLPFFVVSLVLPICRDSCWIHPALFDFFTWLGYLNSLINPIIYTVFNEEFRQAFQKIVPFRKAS

Compound | Rel max (Oryctolagus cuniculus [1]) | pD2 (Oryctolagus cuniculus [2]) | Ki [3] [nM]
NCCc1c[nH]c2ccc(OCC(=O)N3CCN(c4ccc(NC(=O)c5ccccc5)cc4)CC3)cc12 | 0.9 | 7.31 | 1.7
CS(=O)(=O)NCc1ccccc1N1CCN(C(=O)COc2ccc3[nH]cc(CCN)c3c2)CC1 | 0.93 | 6 | 1.8
NCCc1c[nH]c2ccc(O)cc12 [SEROTONIN] | 1 |  | 
NCCc1c[nH]c2ccc(OCC(=O)N3CCN(c4ccc([N+](=O)[O-])cc4)CC3)cc12 | 0.52 | 6.12 | 0.42
NCCc1c[nH]c2ccc(OCCCCC(=O)N3CCN(c4ccc([N+](=O)[O-])cc4)CC3)cc12 | 0.71 | 6.74 | 2.5
CC(=O)Nc1ccc(N2CCN(C(=O)COc3ccc4[nH]cc(CCN)c4c3)CC2)cc1 | 1.01 | 6.67 | 
NCCc1c[nH]c2ccc(OCCCC(=O)N3CCN(c4ccc([N+](=O)[O-])cc4)CC3)cc12 | 1.06 | 6.91 | 1.2
CN(C)S(=O)(=O)Nc1ccc(N2CCN(C(=O)COc3ccc4[nH]cc(CCN)c4c3)CC2)cc1.Cl.O | 0.96 | 7.2 | 0.26
NCCc1c[nH]c2ccc(OCC(=O)N3CCN(c4ccc(N)cc4)CC3)cc12 | 0.83 | 6.88 | 2.92
NCCc1c[nH]c2ccc(OCCCCC(=O)N3CCN(c4ccc(N)cc4)CC3)cc12 | 0.73 | 7.05 | 1.4
NCCc1c[nH]c2ccc(OCCCCCC(=O)N3CCN(c4ccc(N)cc4)CC3)cc12 | 0.79 | 8.09 | 0.38
CN(C)CCc1c[nH]c2ccc(Cn3cncn3)cc12 [RIZATRIPTAN] | 1.42 | 6.15 | 
Cc1ccccc1N1CCN(C(=O)COc2ccc3[nH]cc(CCN)c3c2)CC1 | 1.01 | 5.86 | 
CS(=O)(=O)Nc1ccc(N2CCN(C(=O)CCCCCOc3ccc4[nH]cc(CCN)c4c3)CC2)cc1 | 1.05 | 8.33 | 
CS(=O)(=O)Nc1ccc(N2CCN(C(=O)COc3ccc4[nH]cc(CCN)c4c3)CC2)cc1 | 1.21 | 7.62 | 0.56
NCCc1c[nH]c2ccc(OCC(=O)N3CCN(c4ccc(CN)cc4)CC3)cc12 | 0.92 | 6.8 | 0.93
N#Cc1ccccc1N1CCN(C(=O)COc2ccc3[nH]cc(CCN)c3c2)CC1 | 1.22 | 7.42 | 0.92
NCCc1c[nH]c2ccc(OCC(=O)N3CCN(c4ccccc4)CC3)cc12 | 0.68 | 7.63 | 1.2
NCCc1c[nH]c2ccc(OCCCCCC(=O)N3CCN(c4ccc([N+](=O)[O-])cc4)CC3)cc12 | 0.73 | 7 | 0.34
NCCc1c[nH]c2ccc(OCC(=O)N3CCN(c4ccccc4CN)CC3)cc12 | 0.9 | 6.52 | 6.9
NCCc1c[nH]c2ccc(OCC(=O)N3CCN(c4ccccc4[N+](=O)[O-])CC3)cc12 | 0.87 | 6.33 | 0.58
CNS(=O)(=O)Cc1ccc2[nH]cc(CCN(C)C)c2c1 | 1.26 | 5.75 | 
CN(C)CCc1c[nH]c2ccc(C[C@H]3COC(=O)N3)cc12 [ZOLMITRIPTAN] | 1.48 | 6.13 | 0.92
CS(=O)(=O)NCc1ccc(N2CCN(C(=O)COc3ccc4[nH]cc(CCN)c4c3)CC2)cc1 | 0.88 | 6.92 | 1
